Test results reported in ChEMBL document CHEMBL1152714, “Design, synthesis and biological evaluation of a novel class of anticancer agents: anthracenylisoxazole lexitropsin conjugates” (Bioorg Med Chem, 2009).
Activity calls are given as the source filed them. No cut-off for these calls is given here.

What was measured:
[1] = Antitumor activity against human NCI60 cells after 48 hrs by SRB assay; assay type: functional; conditions: NCI60, 48 h
Summary of the method: (§1)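 Cells were exposed to the drug continuously for 48 h. Cell viability or growth was estimated with the sulforhodamine B protein assay.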

[2] = tested on: NCI-H226; assay: Antitumor activity against human NCI-H226 cells overexpressing c-myc after 48 hrs by SRB assay; assay type: functional; conditions: NCI-H226, 48 h; summary of the method: as §1
[3] = tested on: HOP-62; assay: Antitumor activity against human HOP62 cells overexpressing c-myc after 48 hrs by SRB assay; assay type: functional; conditions: HOP-62, 48 h; summary of the method: as §1
[4] = tested on: HOP-92; assay: Antitumor activity against human HOP92 cells overexpressing c-myc after 48 hrs by SRB assay; assay type: functional; conditions: HOP-92, 48 h; summary of the method: as §1
[5] = tested on: SF-539; assay: Antitumor activity against human SF539 cells overexpressing c-myc after 48 hrs by SRB assay; assay type: functional; conditions: SF-539, 48 h; summary of the method: as §1
[6] = species: Homo sapiens; assay: Stabilization of human telomeric G-quadruplex DNA assessed as inhibition of duplex formation at 5 uM by ESI-MS study
Summary of the method: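 Time-course ESI-MS was run on a mixture of 5 μM G-quadruplex DNA, 5 μM complementary C-DNA and 5 μM ligand. Ion intensities of single-stranded and duplex DNA were followed as the strands re-hybridized. TMPyP4 was the positive control and no ligand the negative control.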

[7] = molecular target: DNA polymerase I, thermostable (Thermus aquaticus) (UniProt P19821); assay: Inhibition of Taq polymerase
Chain of DNA polymerase I, thermostable (Thermus aquaticus) (P19821 whole entry): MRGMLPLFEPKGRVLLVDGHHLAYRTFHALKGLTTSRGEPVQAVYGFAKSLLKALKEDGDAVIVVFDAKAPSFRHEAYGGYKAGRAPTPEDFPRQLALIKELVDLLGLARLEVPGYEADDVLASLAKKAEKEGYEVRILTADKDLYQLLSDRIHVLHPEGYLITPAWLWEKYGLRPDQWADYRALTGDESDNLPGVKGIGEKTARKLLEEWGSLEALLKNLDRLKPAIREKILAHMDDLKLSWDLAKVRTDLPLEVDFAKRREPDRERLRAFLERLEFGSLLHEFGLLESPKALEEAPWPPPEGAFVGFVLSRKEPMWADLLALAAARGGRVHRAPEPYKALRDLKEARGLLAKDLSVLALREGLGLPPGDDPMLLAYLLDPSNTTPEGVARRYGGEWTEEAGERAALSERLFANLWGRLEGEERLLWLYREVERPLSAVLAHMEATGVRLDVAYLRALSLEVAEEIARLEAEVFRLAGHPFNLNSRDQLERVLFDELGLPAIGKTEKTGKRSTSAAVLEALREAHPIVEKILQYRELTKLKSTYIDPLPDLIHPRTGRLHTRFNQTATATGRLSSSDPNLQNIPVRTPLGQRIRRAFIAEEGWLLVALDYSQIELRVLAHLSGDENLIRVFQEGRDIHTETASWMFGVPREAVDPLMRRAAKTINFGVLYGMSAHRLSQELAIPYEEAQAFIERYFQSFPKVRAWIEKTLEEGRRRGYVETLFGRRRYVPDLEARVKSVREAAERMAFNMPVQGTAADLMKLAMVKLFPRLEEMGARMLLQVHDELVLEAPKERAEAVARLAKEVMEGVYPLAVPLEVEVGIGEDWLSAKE

[8] = molecular target: Telomerase reverse transcriptase (Homo sapiens) (UniProt O14746); assay: Inhibition of telomerase assessed as telomere elongation by TRAP assay
Chain of Telomerase reverse transcriptase (Homo sapiens) (O14746 whole entry): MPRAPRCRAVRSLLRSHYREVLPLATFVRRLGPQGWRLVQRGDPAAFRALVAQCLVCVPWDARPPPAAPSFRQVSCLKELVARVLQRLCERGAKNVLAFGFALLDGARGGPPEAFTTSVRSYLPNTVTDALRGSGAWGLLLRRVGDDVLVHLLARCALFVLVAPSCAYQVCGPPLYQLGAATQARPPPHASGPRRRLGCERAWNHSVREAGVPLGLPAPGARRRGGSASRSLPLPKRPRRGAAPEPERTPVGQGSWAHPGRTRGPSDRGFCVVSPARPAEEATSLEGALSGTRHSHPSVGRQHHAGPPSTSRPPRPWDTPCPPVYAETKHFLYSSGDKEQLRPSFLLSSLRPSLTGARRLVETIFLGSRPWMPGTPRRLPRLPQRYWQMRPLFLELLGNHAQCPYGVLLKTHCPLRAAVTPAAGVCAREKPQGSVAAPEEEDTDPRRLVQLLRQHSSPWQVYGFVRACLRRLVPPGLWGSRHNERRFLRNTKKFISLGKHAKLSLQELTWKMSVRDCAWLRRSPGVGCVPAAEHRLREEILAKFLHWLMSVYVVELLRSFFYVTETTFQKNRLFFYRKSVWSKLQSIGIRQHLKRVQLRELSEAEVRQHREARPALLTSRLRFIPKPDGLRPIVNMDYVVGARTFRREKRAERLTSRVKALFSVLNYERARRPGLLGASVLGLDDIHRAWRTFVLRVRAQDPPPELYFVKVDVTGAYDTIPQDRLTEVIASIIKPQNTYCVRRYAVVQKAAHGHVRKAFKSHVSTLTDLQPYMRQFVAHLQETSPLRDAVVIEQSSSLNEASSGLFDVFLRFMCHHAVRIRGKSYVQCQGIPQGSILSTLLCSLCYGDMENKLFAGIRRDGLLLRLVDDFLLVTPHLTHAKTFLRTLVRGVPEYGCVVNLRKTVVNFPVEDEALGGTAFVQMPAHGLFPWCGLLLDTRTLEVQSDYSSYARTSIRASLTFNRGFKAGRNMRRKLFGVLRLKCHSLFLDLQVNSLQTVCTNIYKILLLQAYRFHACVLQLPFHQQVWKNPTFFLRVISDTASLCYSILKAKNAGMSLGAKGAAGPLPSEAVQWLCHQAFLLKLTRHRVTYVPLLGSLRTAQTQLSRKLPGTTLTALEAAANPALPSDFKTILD
Summary of the method: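 Telomere elongation was assessed by a TRAP assay with gel electrophoresis read-out.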

[9] = tested on: Mus musculus; assay: Toxicity in mouse assessed as weight gain at 100 mg/kg, ip after 14 days; assay type: organism-based; design: dose 100 mg/kg, route intraperitoneal; conditions: in vivo, 336 h
Summary of the method: (§2)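 Acute toxicity was tested in mice at three dose regimens (100, 200 and 400 mg/kg). Body weight was assessed at day 14.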

[10] = species: Homo sapiens; assay: Binding affinity to human DNA at a drug-DNA ratio of 1:1 by fluorescence experiment
Summary of the method: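 Solution fluorescence was measured on histone-free human DNA mixed with the ligand at a 1:1 molar ratio. The shift in λmax was monitored.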

[11] = tested on: DNA; assay: Binding affinity to calf thymus DNA at 10 uM by microarray fluorescence experiment; assay type: nucleic-acid assay; conditions: Bos taurus
Summary of the method: (§3)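 DNA was prepared in TE buffer with 10 mM KCl at pH 7.0, to a final concentration of 400 […]. The oligonucleotide was hybridized with Cy3-AP3-dCTP. The ligand was 10 μM in aqueous 25% DMSO. Mixtures were incubated at 37°C for 5 min, then printed on slides. Excitation was at 310, 380, 410 and 485 nm, emission at 530 nm. Slides were read on a microarray scanner at 10 μm resolution.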

[12] = tested on: Mus musculus; assay: Toxicity in mouse assessed as weight gain at 200 mg/kg, ip after 14 days; assay type: organism-based; design: dose 200 mg/kg, route intraperitoneal; conditions: in vivo, 336 h; summary of the method: as §2
[13] = tested on: Mus musculus; assay: Toxicity in mouse assessed as weight gain at 400 mg/kg, ip after 14 days; assay type: organism-based; design: dose 400 mg/kg, route intraperitoneal; conditions: in vivo, 336 h; summary of the method: as §2
[14] = Binding affinity to Hurley-oligonucleotide at 10 uM by microarray fluorescence experiment; summary of the method: as §3
[15] = tested on: Mus musculus; assay: Acute toxicity in ip dosed mouse; assay type: organism-based; conditions: in vivo
Summary of the method: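 Mice given three dose regimens (100, 200 and 400 mg/kg), with animals followed to day 14 and body weight recorded at day 14 for signs of acute toxicity.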

[16] = tested on: SNB-75; assay: Antitumor activity against human SNB75 cells overexpressing c-myc after 48 hrs by SRB assay; assay type: functional; conditions: SNB-75, 48 h; summary of the method: as §1
[17] = tested on: EKVX; assay: Antitumor activity against human EKVX cells overexpressing c-myc after 48 hrs by SRB assay; assay type: functional; summary of the method: as §1
[18] = tested on: HCC 2998; assay: Antitumor activity against human HCC2998 cells overexpressing c-myc after 48 hrs by SRB assay; assay type: functional; conditions: HCC 2998, 48 h; summary of the method: as §1
[19] = tested on: SF-295; assay: Antitumor activity against human SF295 cells overexpressing c-myc after 48 hrs by SRB assay; assay type: functional; conditions: SF-295, 48 h; summary of the method: as §1

Row | Compound | GI50 ([1]; read-out: GI50) [µM] | GI50 ([1]; read-out: pGI50 (converted)) [µM] | also measured
1 | Cc1onc(-c2c3ccccc3cc3ccccc23)c1C(=O)Nc1cc(C(=O)Nc2cc(C(=O)N(CCCN(C)C)CCCN(C)C)n(C)c2)n(C)c1 | 15.5 | 15.5 | –
2 | Cc1onc(-c2c3ccccc3cc3ccccc23)c1C(=O)NCCCN(C)C | 32.4 | 32.4 | GI50 [2]: < 0.01 µM
3 | Cc1onc(-c2c3ccccc3c(-c3ccccc3)c3ccccc23)c1C(=O)Nc1cc(C(=O)NCCCN(C)C)n(C)c1 | 0.95 | 1.95 | GI50 [3]: 0.0105 µM; GI50 [4]: 0.0631 µM; GI50 [5]: < 0.01 µM; Activity [6]: Active
4 | Cc1onc(-c2c3ccccc3cc3ccccc23)c1C(=O)Nc1cc(C(=O)N(CCCN(C)C)CCCN(C)C)n(C)c1 | 3.89 | 3.89 | –
5 | C[n+]1ccc(-c2c3nc(c(-c4cc[n+](C)cc4)c4ccc([nH]4)c(-c4cc[n+](C)cc4)c4ccc([nH]4)c(-c4cc[n+](C)cc4)c4nc2C=C4)C=C3)cc1 | – | – | Activity [6]: Active
6 | Cc1onc(-c2c3ccccc3c(Cl)c3ccccc23)c1C(=O)Nc1cc(C(=O)NCCCN(C)C)n(C)c1 | 1.78 | 1.91 | GI50 [4]: 0.0933 µM; Activity [7]: inactive; Activity [8]: Active; Activity [6]: Active
7 | Cc1onc(-c2c3ccccc3cc3ccccc23)c1C(=O)Nc1cc(C(=O)Nc2cc(C(=O)NCCCN(C)C)n(C)c2)n(C)c1 | 10.5 | 12.3 | Activity [9]: Toxic; Activity [10]: Active; Activity [11]: Active; Activity [12]: Toxic; Activity [13]: Toxic; Activity [14]: Active; Activity [15]: Non-toxic
8 | Cc1onc(-c2c3ccccc3cc3ccccc23)c1C(=O)N(CCCN(C)C)CCCN(C)C | 4.57 | 4.9 | –
9 | Cc1onc(-c2c3ccccc3cc3ccccc23)c1C(=O)Nc1cc(C(=O)NCCCN(C)C)n(C)c1 | 7.94 | 7.94 | GI50 [3]: 0.407 µM
10 | CCOC(=O)c1c(-c2c3ccccc3nc3ccccc23)noc1C | 20.4 | 20.4 | –
11 | CN(C)CCCNC(=O)c1cc(NC(=O)c2cc(NC(=O)c3onc(-c4c5ccccc5cc5ccccc45)c3C(=O)Nc3cc(C(=O)Nc4cc(C(=O)NCCCN(C)C)n(C)c4)n(C)c3)cn2C)cn1C | 20.4 | 20.4 | –
12 | Cc1onc(-c2c3ccccc3c(Br)c3ccccc23)c1C(=O)Nc1cc(C(=O)NCCCN(C)C)n(C)c1 | 8.71 | 8.71 | GI50 [16]: 0.158 µM
13 | Cc1onc(-c2c3ccccc3nc3ccccc23)c1C(=O)Nc1cc(C(=O)Nc2cc(C(=O)NCCCN(C)C)n(C)c2)n(C)c1 | 20.9 | 20.9 | GI50 [17]: 0.661 µM; GI50 [18]: 0.776 µM; GI50 [19]: 0.0302 µM
